Experimental data reported in ChEMBL document CHEMBL4376814, “Novel cyclin-dependent kinase 9 (CDK9) inhibitor with suppression of cancer stemness activity against non-small-cell lung cancer” (Eur J Med Chem, 2019).
The source made the active and inactive calls. No cut-off for these calls is given here.

Tests used:
[1] = target: Mitogen-activated protein kinase kinase kinase kinase 5 (Homo sapiens) (UniProt Q9Y4K4); assay: Inhibition of recombinant full-length human MAP4K5 at 1 uM using MBP as substrate measured after 40 mins in presence of [gamma33P]ATP by scintillation counting method relative to control
Sequence of Mitogen-activated protein kinase kinase kinase kinase 5 (Homo sapiens) (Q9Y4K4 whole entry, looked up): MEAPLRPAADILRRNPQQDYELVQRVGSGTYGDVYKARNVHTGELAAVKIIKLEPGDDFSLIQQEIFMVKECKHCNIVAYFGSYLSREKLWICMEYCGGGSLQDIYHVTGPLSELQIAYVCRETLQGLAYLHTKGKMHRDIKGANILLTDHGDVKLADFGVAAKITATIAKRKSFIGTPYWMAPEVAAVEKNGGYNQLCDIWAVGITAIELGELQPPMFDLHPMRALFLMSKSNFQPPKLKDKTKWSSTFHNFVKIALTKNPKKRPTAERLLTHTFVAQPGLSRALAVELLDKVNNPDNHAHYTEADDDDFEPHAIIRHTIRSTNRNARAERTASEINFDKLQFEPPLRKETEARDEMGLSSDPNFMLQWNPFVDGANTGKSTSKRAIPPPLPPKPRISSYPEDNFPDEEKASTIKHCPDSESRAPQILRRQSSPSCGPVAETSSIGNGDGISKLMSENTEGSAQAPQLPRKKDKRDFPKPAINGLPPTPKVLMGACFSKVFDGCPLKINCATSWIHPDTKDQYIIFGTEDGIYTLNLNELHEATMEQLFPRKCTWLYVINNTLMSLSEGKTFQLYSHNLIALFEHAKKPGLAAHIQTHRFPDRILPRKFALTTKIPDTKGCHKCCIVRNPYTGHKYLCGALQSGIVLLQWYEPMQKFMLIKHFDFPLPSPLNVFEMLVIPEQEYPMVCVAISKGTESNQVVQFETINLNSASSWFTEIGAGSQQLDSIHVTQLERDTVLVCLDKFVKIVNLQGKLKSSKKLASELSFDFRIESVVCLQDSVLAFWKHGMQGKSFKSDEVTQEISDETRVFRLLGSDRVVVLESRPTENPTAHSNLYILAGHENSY

A549 [2] = assay: Inhibition of tumorsphere formation in human A549 cells assessed as reduction in side population ratio at 0.25 to 1 uM by PI/Hoechst 33342 staining based flow cytometry; assay type: functional, cell-based
NCI-H1299 [3] = assay: Induction of apoptosis in human H1299 cells assessed as necrotic cells at 0.25 uM after 48 hrs by AnnexinV-FITC/PI staining-based flow cytometric analysis (reference value: 0.9%); assay type: functional
[4] = system: Serine/threonine-protein kinase Sgk2 (Homo sapiens), Q9HBY8 [S416D]; assay: Inhibition of recombinant human SGK2 S416D mutant (54 to end residues) at 1 uM using GRPRTSSFAEGKK as substrate measured after 40 mins in presence of [gamma33P]ATP by scintillation counting method relative to control
Sequence of Serine/threonine-protein kinase Sgk2 (Homo sapiens), Q9HBY8 [S416D] (Q9HBY8 1-367 with tags or gaps S416D): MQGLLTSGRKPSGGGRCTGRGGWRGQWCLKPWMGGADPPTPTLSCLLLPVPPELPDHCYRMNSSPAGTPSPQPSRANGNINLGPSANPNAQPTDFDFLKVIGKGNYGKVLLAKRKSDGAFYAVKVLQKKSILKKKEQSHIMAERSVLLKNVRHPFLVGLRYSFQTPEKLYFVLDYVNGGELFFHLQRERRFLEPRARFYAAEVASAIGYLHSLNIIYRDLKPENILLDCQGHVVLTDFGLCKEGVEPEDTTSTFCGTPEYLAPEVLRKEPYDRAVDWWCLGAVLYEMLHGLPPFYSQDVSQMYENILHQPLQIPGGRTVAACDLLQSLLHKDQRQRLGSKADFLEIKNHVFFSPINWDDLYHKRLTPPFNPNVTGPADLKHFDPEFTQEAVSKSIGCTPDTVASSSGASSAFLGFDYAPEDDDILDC

[5] = target: Tyrosine-protein kinase Lck (Homo sapiens) (UniProt P06239); assay: Inhibition of recombinant full-length human LCK at 1 uM using Cdc2 peptide as substrate measured after 40 mins in presence of [gamma33P]ATP by scintillation counting method relative to control
Sequence of Tyrosine-protein kinase Lck (Homo sapiens) (P06239 2-509 limits assumed): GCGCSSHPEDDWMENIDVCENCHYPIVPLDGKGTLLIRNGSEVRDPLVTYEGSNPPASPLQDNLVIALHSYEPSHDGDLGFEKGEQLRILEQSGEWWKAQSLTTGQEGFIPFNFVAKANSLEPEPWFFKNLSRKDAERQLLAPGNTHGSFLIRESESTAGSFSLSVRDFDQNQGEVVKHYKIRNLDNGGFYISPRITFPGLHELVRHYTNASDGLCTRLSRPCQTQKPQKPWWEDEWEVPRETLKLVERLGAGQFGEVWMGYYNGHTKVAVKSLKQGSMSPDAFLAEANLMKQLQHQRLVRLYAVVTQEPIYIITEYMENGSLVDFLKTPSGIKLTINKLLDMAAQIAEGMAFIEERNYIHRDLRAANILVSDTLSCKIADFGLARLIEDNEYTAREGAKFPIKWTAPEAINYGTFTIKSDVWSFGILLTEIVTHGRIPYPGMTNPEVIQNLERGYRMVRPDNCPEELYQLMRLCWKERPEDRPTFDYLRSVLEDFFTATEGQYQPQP

[6] = target: Cyclin-dependent kinase 5/CDK5 activator 1 (Homo sapiens) (UniProt Q00535+Q15078); assay: Inhibition of recombinant full-length human CDK5/p35 at 1 uM using Histone H1 as substrate measured after 40 mins in presence of [gamma33P]ATP by scintillation counting method relative to control; assay type: protein-complex assay
Sequence of Cyclin-dependent kinase 5/CDK5 activator 1 (Homo sapiens) (Q00535 whole entry): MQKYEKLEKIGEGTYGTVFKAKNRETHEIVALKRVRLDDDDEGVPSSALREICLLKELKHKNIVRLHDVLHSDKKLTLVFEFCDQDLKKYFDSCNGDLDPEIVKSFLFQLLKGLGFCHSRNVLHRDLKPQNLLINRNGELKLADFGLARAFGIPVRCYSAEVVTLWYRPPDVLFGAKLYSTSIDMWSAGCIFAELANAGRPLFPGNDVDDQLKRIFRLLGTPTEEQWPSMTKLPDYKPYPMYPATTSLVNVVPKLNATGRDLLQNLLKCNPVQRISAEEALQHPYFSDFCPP
Sequence of Cyclin-dependent kinase 5/CDK5 activator 1 (Homo sapiens) (Q15078 99-307 partner limits assumed): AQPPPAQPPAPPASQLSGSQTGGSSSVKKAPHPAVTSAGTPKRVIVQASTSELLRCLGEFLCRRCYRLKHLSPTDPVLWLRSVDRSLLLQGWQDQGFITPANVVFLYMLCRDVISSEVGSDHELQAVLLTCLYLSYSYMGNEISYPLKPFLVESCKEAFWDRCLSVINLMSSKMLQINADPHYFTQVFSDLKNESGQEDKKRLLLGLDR

[7] = target: CDK9/cyclin T1 (Homo sapiens) (UniProt O60563+P50750); conditions: 1 uM
[8] = target: MAP/microtubule affinity-regulating kinase 3 (Homo sapiens) (UniProt P27448); assay: Inhibition of recombinant full-length human MARK3 at 1 uM using KKKVSRSGLYRSPSMPENLNRPR as substrate measured after 40 mins in presence of [gamma33P]ATP by scintillation counting method relative to control
Sequence of MAP/microtubule affinity-regulating kinase 3 (Homo sapiens) (P27448 whole entry, looked up): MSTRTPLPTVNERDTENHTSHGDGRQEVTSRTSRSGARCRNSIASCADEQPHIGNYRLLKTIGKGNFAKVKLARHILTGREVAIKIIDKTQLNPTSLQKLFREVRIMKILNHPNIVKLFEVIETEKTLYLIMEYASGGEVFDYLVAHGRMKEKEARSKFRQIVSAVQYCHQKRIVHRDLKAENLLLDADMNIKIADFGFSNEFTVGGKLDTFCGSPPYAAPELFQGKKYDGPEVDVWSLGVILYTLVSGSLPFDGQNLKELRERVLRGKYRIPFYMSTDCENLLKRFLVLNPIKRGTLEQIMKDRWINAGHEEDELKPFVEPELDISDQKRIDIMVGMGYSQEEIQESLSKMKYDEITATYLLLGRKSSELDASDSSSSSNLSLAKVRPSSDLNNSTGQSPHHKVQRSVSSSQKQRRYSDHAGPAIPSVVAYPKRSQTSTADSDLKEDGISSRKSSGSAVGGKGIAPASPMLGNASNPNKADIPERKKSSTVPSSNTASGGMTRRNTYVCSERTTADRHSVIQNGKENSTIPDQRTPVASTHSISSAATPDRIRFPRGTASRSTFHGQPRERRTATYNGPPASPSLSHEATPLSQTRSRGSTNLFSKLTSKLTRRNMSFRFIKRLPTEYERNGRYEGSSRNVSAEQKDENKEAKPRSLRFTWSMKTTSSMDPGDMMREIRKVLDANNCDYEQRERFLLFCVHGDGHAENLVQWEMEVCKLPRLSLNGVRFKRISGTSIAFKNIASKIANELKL

[9] = target: Tyrosine-protein kinase ZAP-70 (Homo sapiens) (UniProt P43403); assay: Inhibition of recombinant full-length human ZAP-70 at 1 uM using poly(Glu, Tyr) 4:1 as substrate measured after 40 mins in presence of [gamma33P]ATP by scintillation counting method relative to control
Sequence of Tyrosine-protein kinase ZAP-70 (Homo sapiens) (P43403 whole entry, the tested form may be a part): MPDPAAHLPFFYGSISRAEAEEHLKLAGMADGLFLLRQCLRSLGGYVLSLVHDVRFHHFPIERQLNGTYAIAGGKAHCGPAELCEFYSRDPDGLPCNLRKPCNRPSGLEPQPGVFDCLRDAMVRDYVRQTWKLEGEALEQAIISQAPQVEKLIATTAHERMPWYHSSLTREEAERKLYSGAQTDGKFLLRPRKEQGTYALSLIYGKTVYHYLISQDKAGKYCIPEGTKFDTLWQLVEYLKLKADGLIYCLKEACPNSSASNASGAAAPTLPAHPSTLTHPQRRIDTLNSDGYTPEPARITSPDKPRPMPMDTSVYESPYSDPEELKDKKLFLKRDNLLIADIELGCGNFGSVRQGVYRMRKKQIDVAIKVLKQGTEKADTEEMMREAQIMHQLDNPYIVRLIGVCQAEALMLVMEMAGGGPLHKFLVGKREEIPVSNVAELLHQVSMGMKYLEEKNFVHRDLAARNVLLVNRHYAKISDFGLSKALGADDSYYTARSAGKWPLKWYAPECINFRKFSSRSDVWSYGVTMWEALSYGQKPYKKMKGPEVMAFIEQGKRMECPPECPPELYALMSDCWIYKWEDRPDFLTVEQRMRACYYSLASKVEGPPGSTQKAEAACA

[10] = target: Calcium/calmodulin-dependent protein kinase type II subunit gamma (Homo sapiens) (UniProt Q13555); assay: Inhibition of recombinant full-length human CaMK2gamma (1 to 330 residues) at 1 uM using calmodulin as substrate measured after 40 mins in presence of [gamma33P]ATP by scintillation counting method relative to control
Sequence of Calcium/calmodulin-dependent protein kinase type II subunit gamma (Homo sapiens) (Q13555 whole entry, the tested form may be a part): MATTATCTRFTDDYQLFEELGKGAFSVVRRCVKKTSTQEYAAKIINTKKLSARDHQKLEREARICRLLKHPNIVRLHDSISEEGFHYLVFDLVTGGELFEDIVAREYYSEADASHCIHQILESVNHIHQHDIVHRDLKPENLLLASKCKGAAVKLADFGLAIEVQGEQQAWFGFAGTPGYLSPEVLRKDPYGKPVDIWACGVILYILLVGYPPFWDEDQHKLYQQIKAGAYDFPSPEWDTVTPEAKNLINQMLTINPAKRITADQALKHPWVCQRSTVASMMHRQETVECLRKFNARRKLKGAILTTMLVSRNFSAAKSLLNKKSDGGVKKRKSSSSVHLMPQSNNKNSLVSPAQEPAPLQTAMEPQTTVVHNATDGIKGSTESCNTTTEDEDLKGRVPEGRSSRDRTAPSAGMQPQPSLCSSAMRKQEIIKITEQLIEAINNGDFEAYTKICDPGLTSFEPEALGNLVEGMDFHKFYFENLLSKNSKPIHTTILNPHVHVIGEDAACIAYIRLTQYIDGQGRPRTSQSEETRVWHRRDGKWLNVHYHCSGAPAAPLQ

[11] = target: Cyclin-dependent kinase 9 (Homo sapiens) (UniProt P50750); conditions: A549, 0.25 to 1 uM
Sequence of Cyclin-dependent kinase 9 (Homo sapiens) (P50750 whole entry, canonical isoform): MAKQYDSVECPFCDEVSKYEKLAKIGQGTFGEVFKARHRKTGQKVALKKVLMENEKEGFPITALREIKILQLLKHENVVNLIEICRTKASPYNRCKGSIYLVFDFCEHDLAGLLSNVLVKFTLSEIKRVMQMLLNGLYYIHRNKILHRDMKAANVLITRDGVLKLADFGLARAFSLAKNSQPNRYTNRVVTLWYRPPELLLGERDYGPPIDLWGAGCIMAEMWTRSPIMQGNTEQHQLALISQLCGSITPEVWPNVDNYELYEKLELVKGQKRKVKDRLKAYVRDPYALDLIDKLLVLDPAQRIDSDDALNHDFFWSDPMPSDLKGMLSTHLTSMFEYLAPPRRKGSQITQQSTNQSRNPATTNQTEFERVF

[12] = target: Casein kinase I isoform gamma-2 (Homo sapiens) (UniProt P78368); assay: Inhibition of recombinant human CK1gamma2 (18 to end residues) at 1 uM using KRRRALS(p)VASLPGL as substrate measured after 40 mins in presence of [gamma33P]ATP by scintillation counting method relative to control
Sequence of Casein kinase I isoform gamma-2 (Homo sapiens) (P78368 whole entry, looked up, canonical isoform): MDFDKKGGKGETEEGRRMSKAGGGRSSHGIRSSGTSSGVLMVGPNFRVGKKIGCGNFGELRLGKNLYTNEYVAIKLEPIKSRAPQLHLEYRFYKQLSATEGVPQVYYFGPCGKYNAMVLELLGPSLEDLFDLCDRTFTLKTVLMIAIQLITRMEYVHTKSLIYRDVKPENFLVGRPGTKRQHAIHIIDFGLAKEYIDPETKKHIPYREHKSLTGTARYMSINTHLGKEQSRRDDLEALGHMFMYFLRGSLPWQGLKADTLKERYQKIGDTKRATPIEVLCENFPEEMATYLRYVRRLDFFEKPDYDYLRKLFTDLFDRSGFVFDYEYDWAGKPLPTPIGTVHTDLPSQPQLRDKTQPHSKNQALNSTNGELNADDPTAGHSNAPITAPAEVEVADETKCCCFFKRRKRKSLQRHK

A549 [13] = assay: Antiproliferative activity against human A549 cells assessed as inhibition of cell viability at 10 uM after 72 hrs by CCK-8 assay relative to control; assay type: functional; conditions: A549, 72 h
In short: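 Single-concentration viability screen using CCK-8. Cells were seeded at 3000/well and treated for 72 h. A450 read after 1-4 h with reagent. Percent inhibition calculated against untreated control and blank wells as (Ac−As)/(Ac−Ab)×100%.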

[14] = target: Cyclin-dependent kinase 13/Cyclin-K (Homo sapiens) (UniProt Q14004+O75909); assay: Inhibition of human full length recombinant CDK13/cyclinK at 1 uM using RSRSRSRSRSRSRSR as substrate incubated for 120 mins in presence of [gamma-33P]ATP at by radiometric assay relative to control; assay type: protein-complex assay
[15] = system: Homeodomain-interacting protein kinase 2 (Homo sapiens), Q9H2X6 [UNDEFINED MUTATION]; assay: Inhibition of recombinant human HIPK2 I471N mutant (165 to 564 residues) at 1 uM using myelin basic protein as substrate measured after 40 mins in presence of [gamma33P]ATP by scintillation counting method relative to control
[16] = target: Serine/threonine-protein kinase PAK 5 (Homo sapiens) (UniProt Q9P286); assay: Inhibition of recombinant human PAK5 (425 to end residues) at 1 uM using RRRLSFAEPG as substrate measured after 40 mins in presence of [gamma33P]ATP by scintillation counting method relative to control
NCI-H1299 [17] = assay: Downregulation of NANOG in human H1299 cells at 0.25 to 1 uM by Western blot analysis; assay type: functional, cell-based
NCI-H1299 [18] = assay: Induction of apoptosis in human H1299 cells assessed as early apoptotic cells at 0.25 uM after 48 hrs by AnnexinV-FITC/PI staining-based flow cytometric analysis (reference value: 0.248%); assay type: functional
[19] = target: Tyrosine-protein kinase SYK (Homo sapiens) (UniProt P43405); assay: Inhibition of recombinant full-length human Syk at 1 uM using poly(Glu, Tyr) 4:1 as substrate measured after 40 mins in presence of [gamma33P]ATP by scintillation counting method relative to control
[20] = Half life in human liver microsomes at 2 uM in presence of NADPH measured up to 1 hr by HPLC analysis; assay type: ADME, Microsome
In short: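 Compound at 2 μM incubated at 37 °C with liver microsomes (1 mg/mL), 3 mM MgCl2 and 0.1 M phosphate buffer pH 7.4; 5 min preincubation, then started with 3 mM NADPH. Aliquots (n = 3) at 0, 10, 20, 30, 45, 60 min quenched with ice-cold acetonitrile, centrifuged, supernatant by HPLC. t1/2 from linear-regression kinetic constant k.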

PC-9 = assay: Antiproliferative activity against human PC9 cells assessed as inhibition of cell viability after 72 hrs by CCK-8 assay; assay type: functional, cell-based; conditions: PC-9, 72 h
In short: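 Cells kept at 37 °C, 5% CO2 in DMEM or RPMI-1640 with 10% FBS and 1% penicillin/streptomycin, then seeded at 3000 cells/well (adherent) or 10,000 cells/well (suspension). Exposed to a range of concentrations for 72 h. CCK-8 added for 1-4 h before reading A450. […] Three independent experiments.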

[21] = target: 5'-AMP-activated protein kinase catalytic subunit alpha-1 (Homo sapiens) (UniProt Q13131); assay: Inhibition of full length recombinant human AMPK alpha1 at 1 uM using AMARAASAAALARRR as substrate measured after 40 mins in presence of [gamma33P]ATP by scintillation counting method relative to control
In short: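 Single-point inhibition at 1 µM was measured in the Eurofins KinaseProfiler panel. Values are the mean of two independent experiments.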

Which inhibition [1] does the source give for `CN(C)C(=O)c1cc2cnc(Nc3ccc(NC(=O)CCCCCCCN=C=S)cc3)nc2n1C1CCCC1` here?
Its inhibition is 75%.

What about the inhibition (A549 [2]) of the same molecule?
The inhibition was “Active”.

What about the Activity (NCI-H1299 [3]) of the same molecule?
Its Activity is 0.669%.

What about the inhibition [4] of the same molecule?
The inhibition was 14%.

And the inhibition [5]?
The inhibition was 33%.

And the inhibition [6]?
Its inhibition is 59%.

What about the inhibition [7] of the same molecule?
The inhibition was 98%.

What about the inhibition [8] of the same molecule?
Its inhibition is 43%.

What about the inhibition [9] of the same molecule?
The inhibition was 13%.

And the inhibition [10]?
The inhibition was 53%.

And the inhibition [11]?
The inhibition was “Active”.

What about the inhibition [12] of the same molecule?
The inhibition was 20%.

And the inhibition at 10 µM (A549 [13])?
The inhibition at 10 µM was 99.2%.

What about the inhibition [14] of the same molecule?
Its inhibition is 26%.

And the inhibition [15]?
The inhibition was 7%.

And the inhibition [16]?
The inhibition was -3%.

What about the Activity (NCI-H1299 [17]) of the same molecule?
The Activity was “Active”.

And the Activity (NCI-H1299 [18])?
The Activity was 0.432%.

What about the inhibition [19] of the same molecule?
The inhibition was 22%.

What about the half-life at 2 µM [20] of the same molecule?
The half-life at 2 µM was 33 min.

What about the IC50 (PC-9) of the same molecule?
The IC50 was 947 nM.

What about the inhibition [21] of the same molecule?
The inhibition was 11%.
